This passage reports inhibition results from ChEMBL document CHEMBL1138253, “Cytotoxic and apoptotic activities of novel amino analogues of boswellic acids” (2007).

Each structure is given as a SMILES string.

What all share (assay type): functional
For one test, the system named is MCF7. The test can be described thus: Cytotoxicity against human MCF7 cells at 10 uM after 48 hrs. The settings on record: MCF7, 48 h. In short, it runs like this: (§1)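 SRB growth assay. DMSO stock (1 × 10^-2 M) diluted in RPMI-1640 (2 mM glutamine, pH 7.4, 10% FCS, antibiotics). Trypsinized subconfluent cells with >97% viability (trypan blue) seeded at 10^5 cells/ml and grown 24 h, then exposed to compound 48 h at 37 °C, 5% CO2. Fixed with TCA at 4 °C for 1 h, stained with 0.4% SRB, solubilized in 0.01 M Tris pH 10.4, OD read at 540 nm. Run in triplicate; mean of three experiments.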

A further test deals with DU-145. The test can be described thus: Cytotoxicity against human DU145 cells at 10 uM after 48 hrs. The settings on record: DU-145, 48 h. Put shortly:
as §1

In another test the test system is HT-29. The test can be described thus: Cytotoxicity against human HT29 cells at 10 uM after 48 hrs. As to conditions: HT-29, 48 h. Put shortly:
as §1

A short description of test [1]: Cytotoxicity against human 502713 cells at 10 uM after 48 hrs. As to conditions: Homo sapiens, 502713, 48 h. Put shortly: as §1
The next test concerns SW-620. The test can be described thus: Cytotoxicity against human SW620 cells at 10 uM after 48 hrs. As to conditions: SW-620, 48 h. In short, it runs like this: as §1

For `COC(=O)[C@@]1(C)C(=O)CC[C@]2(C)[C@H]3C(=O)C=C4[C@@H]5[C@@H](C)[C@H](C)CC[C@]5(C)CC[C@@]4(C)[C@]3(C)CC[C@@H]12`, the inhibition (in general, the relative decrease from the control value, in per cent) at 10 µM was 3% with MCF7; 13% in the test on DU-145; 5% with HT-29; 20% in test [1]; 2% in the test with SW-620.
For `CCCC(=O)N[C@]1(C)[C@@H]2CC[C@]3(C)[C@H](CC=C4[C@@H]5[C@@H](C)[C@H](C)CC[C@]5(C)CC[C@]43C)[C@@]2(C)CC[C@H]1OC(=O)CCC`, in that order: 0%, 0%, 0%, 7% and 0%.
Taken in the same sequence, the figures for `CC(=O)O[C@@H]1CC[C@@]2(C)[C@@H](CC[C@]3(C)[C@@H]2CC=C2[C@@H]4[C@@H](C)[C@H](C)CC[C@]4(C)CC[C@]23C)[C@@]1(C)C(=O)O` were 0%, 0%, 36%, 20% and 5%.
Regarding `CC(=O)O[C@H]1CC[C@@]2(C)[C@@H](CC[C@]3(C)[C@@H]2CC=C2[C@@H]4[C@@H](C)[C@H](C)CC[C@]4(C)CC[C@]23C)[C@@]1(C)N=C=O`, the inhibition at 10 µM in the test with MCF7 was found to be 50%; in the test on DU-145, 18%; in the test with HT-29, 2%; in test [1] it was 3%; with SW-620, 6%.
As to `COC(=O)[C@]1(C)[C@@H]2CC[C@]3(C)[C@H](C(=O)C=C4[C@@H]5[C@@H](C)[C@H](C)CC[C@]5(C)CC[C@]43C)[C@@]2(C)CC[C@@H]1O`, the inhibition at 10 µM in the test with MCF7 is 0%; in the test on DU-145 it was 0%; in the test on HT-29 it was 3%; in test [1] it was 10%; in the test with SW-620, 11%.
As to `CCC(=O)N[C@]1(C)[C@@H]2CC[C@]3(C)[C@H](CC=C4[C@@H]5[C@@H](C)[C@H](C)CC[C@]5(C)CC[C@]43C)[C@@]2(C)CC[C@H]1OC(=O)CC`, the inhibition at 10 µM in the test on MCF7 came to 35%; with DU-145, 8%; with HT-29, 0%; in test [1], 9%; in the test on SW-620, 0%.
Take `C[C@H]1[C@H](C)CC[C@]2(C)CC[C@]3(C)C(=CC[C@@H]4[C@@]5(C)CC[C@H](O)[C@](C)(N)[C@@H]5CC[C@]43C)[C@H]12`: the inhibition at 10 µM in the test on MCF7 came out at 0%; in the test with DU-145, 16%; with HT-29, 51%; in test [1], 23%; with SW-620, 63%.
For `CC(=O)O[C@@H]1CC[C@@]2(C)[C@@H](CC[C@]3(C)[C@@H]2CC=C2[C@@H]4[C@@H](C)[C@H](C)CC[C@]4(C)CC[C@]23C)[C@@]1(C)N=C=O`, in that order: 30%, 0%, 22%, 0% and 0%.
Taken in the same sequence, the figures for `CCC(=O)N[C@]1(C)[C@@H]2CC[C@]3(C)[C@H](C(=O)C=C4[C@@H]5[C@@H](C)[C@H](C)CC[C@]5(C)CC[C@]43C)[C@@]2(C)CC[C@H]1OC(=O)CC` were 4%, 0%, 0%, 24% and 0%.
For `CC(=O)N[C@@]1(C)[C@@H](OC(C)=O)CC[C@@]2(C)[C@H]1CC[C@]1(C)[C@@H]2CC=C2[C@@H]3[C@@H](C)[C@H](C)CC[C@]3(C)CC[C@]21C`, in that order: 2%, 6%, 27%, 0% and 43%.
As for `COC(=O)[C@]1(C)[C@@H]2CC[C@]3(C)[C@H](CC=C4[C@@H]5[C@@H](C)[C@H](C)CC[C@]5(C)CC[C@]43C)[C@@]2(C)CC[C@@H]1O`, the inhibition at 10 µM was 0% in the test on MCF7; 0% in the test on DU-145; 0% in the test on HT-29; 9% in test [1]; 12% in the test on SW-620.
Consider `C[C@H]1[C@H](C)CC[C@]2(C)CC[C@]3(C)C(=CC[C@@H]4[C@@]5(C)CC[C@@H](O)[C@](C)(C(=O)O)[C@@H]5CC[C@]43C)[C@H]12` [BOSWELLIC ACID], for which the inhibition at 10 µM came to 18% in the test with MCF7; 0% in the test on DU-145; 15% in the test with HT-29; 24% in test [1]; 2% in the test with SW-620.
As to `CC(=O)O[C@H]1CC[C@@]2(C)[C@@H](CC[C@]3(C)[C@@H]2C(=O)C=C2[C@@H]4[C@@H](C)[C@H](C)CC[C@]4(C)CC[C@]23C)[C@@]1(C)N=C=O`, the inhibition at 10 µM in the test with MCF7 turned out to be 9%; in the test on DU-145 it was 0%; in the test on HT-29, 5%; in test [1], 0%; in the test on SW-620, 20%.
With `CC(=O)N[C@]1(C)[C@@H]2CC[C@]3(C)[C@H](CC=C4[C@@H]5[C@@H](C)[C@H](C)CC[C@]5(C)CC[C@]43C)[C@@]2(C)CC[C@H]1OC(C)=O`, the inhibition at 10 µM stood at 57% in the test on MCF7; 8% with DU-145; 0% in the test on HT-29; 7% in test [1]; 0% in the test with SW-620.
In the case of `CCCC(=O)N[C@]1(C)[C@@H]2CC[C@]3(C)[C@H](C(=O)C=C4[C@@H]5[C@@H](C)[C@H](C)CC[C@]5(C)CC[C@]43C)[C@@]2(C)CC[C@H]1OC(=O)CCC`, the inhibition at 10 µM stood at 0% in the test with MCF7; 0% in the test with DU-145; 0% in the test with HT-29; 12% in test [1]; 0% in the test on SW-620.
On to `COC(=O)[C@@]1(C)[C@H](O)CC[C@@]2(C)[C@H]1CC[C@]1(C)[C@@H]2C(=O)C=C2[C@@H]3[C@@H](C)[C@H](C)CC[C@]3(C)CC[C@]21C`, for which the inhibition at 10 µM turned out to be 0% in the test with MCF7; 12% in the test on DU-145; 0% in the test with HT-29; 19% in test [1]; 1% in the test with SW-620.
In the case of `CC(=O)O[C@@H]1CC[C@@]2(C)[C@@H](CC[C@]3(C)[C@@H]2C(=O)C=C2[C@@H]4[C@@H](C)[C@H](C)CC[C@]4(C)CC[C@]23C)[C@@]1(C)N=C=O`, the inhibition at 10 µM is 10% in the test on MCF7; 0% in the test on DU-145; 0% with HT-29; 2% in test [1]; 0% in the test on SW-620.
As for `C[C@H]1[C@H](C)CC[C@]2(C)CC[C@]3(C)C(=CC[C@@H]4[C@@]5(C)CC[C@H](O)[C@](C)(C(=O)O)[C@@H]5CC[C@]43C)[C@H]12`, the inhibition at 10 µM with MCF7 turned out to be 18%; in the test with DU-145, 1%; in the test with HT-29, 11%; in test [1], 18%; in the test on SW-620 it was 15%.
Take `CC(=O)O[C@H]1CC[C@@]2(C)[C@@H](CC[C@]3(C)[C@@H]2CC=C2[C@@H]4[C@@H](C)[C@H](C)CC[C@]4(C)CC[C@]23C)[C@@]1(C)C(=O)O`: the inhibition at 10 µM in the test on MCF7 amounted to 15%; in the test on DU-145, 0%; in the test on HT-29, 17%; in test [1] it was 12%; in the test with SW-620, 20%.
For `CC(=O)N[C@]1(C)[C@@H]2CC[C@]3(C)[C@H](C(=O)C=C4[C@@H]5[C@@H](C)[C@H](C)CC[C@]5(C)CC[C@]43C)[C@@]2(C)CC[C@H]1OC(C)=O`, in that order: 62%, 9%, 0%, 20% and 0%.
Consider `CC(=O)O[C@H]1C(=O)[C@@]2(C)[C@H]([C@H](OC(=O)c3ccccc3)[C@]3(O)C[C@H](OC(=O)[C@H](O)[C@@H](NC(=O)c4ccccc4)c4ccccc4)C(C)=C1C3(C)C)[C@]1(OC(C)=O)CO[C@@H]1C[C@@H]2O` [PACLITAXEL], for which the inhibition at 10 µM with MCF7 came out at 46%; with DU-145, 53%; with HT-29, 76%; in test [1], 26%; with SW-620, 41%.
Take `COC(=O)[C@@]1(C)[C@H](O)CC[C@@]2(C)[C@H]1CC[C@]1(C)[C@@H]2CC=C2[C@@H]3[C@@H](C)[C@H](C)CC[C@]3(C)CC[C@]21C`: the inhibition at 10 µM with MCF7 was 1%; in the test on DU-145, 13%; in the test with HT-29 it was 0%; in test [1], 23%; in the test on SW-620, 0%.
Turning to `C[C@H]1[C@H](C)CC[C@]2(C)CC[C@]3(C)C(=CC(=O)[C@@H]4[C@@]5(C)CC[C@H](O)[C@](C)(N)[C@@H]5CC[C@]43C)[C@H]12`, the inhibition at 10 µM in the test with MCF7 stood at 17%; in the test on DU-145, 0%; in the test with HT-29, 0%; in test [1], 0%; in the test with SW-620, 7%.
